Values joined by “and” are separate entries in the source; they are usually repeats but may differ in a detail not shown here. Equal values may be shown once.
Tests used:
Assay type in all cases: functional
Mus musculus [1] = assay: On set and incidence of arthritis in the Mouse Type II collagen model following 0.5 mg/kg on day 30.; settings: 0.5 mg/kg
Procedure, shortened: (§1)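 DBA/1 Lac mice sensitized with bovine type II collagen (100 μg) in Freund's complete adjuvant, ip boost (100 μg) on day 21. Freshly dissolved compound in sterile saline was given iv every second day, day 19 through day 40, groups of 12. A mouse was scored arthritic if erythema or edema was present on any digit, paw or appendage. Incidence reported as number positive of 12.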

Mus musculus [2] = assay: On set and incidence of arthritis in the Mouse Type II collagen model at 0.5 dose mg/kg on day 37, expressed as number of mice treated out of 12 tested; procedure, shortened: as §1
Mus musculus [3] = assay: On set and incidence of arthritis in the Mouse Type II collagen model at 0.5 dose mg/kg on day 40, expressed as number of mice treated out of 12 tested; procedure, shortened: as §1
Mus musculus [4] = assay: On set and incidence of arthritis in the Mouse Type II collagen model at 0.5 dose mg/kg on day 44, expressed as number of mice treated out of 12 tested; procedure, shortened: as §1
Mus musculus [5] = assay: Extent of paw swelling after treatment with thymopentin-5 (TP-5) compound in the Mouse Type II collagen arthritis at a dosage of 1.0 mg/kg on day 40
Procedure, shortened: (§2)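 DBA/1 Lac mice immunized with bovine type II collagen (100 μg) in Freund's complete adjuvant at four to six back sites, then boosted ip (100 μg) on day 21. Dosing was iv in sterile saline every second day from day 19 through day 40, 12 mice per dose. Each hind paw was measured by caliper. Result given as % of untreated swelling after subtracting age-matched normal paw.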

Mus musculus [6] = assay: Extent of paw swelling after treatment with thymopentin-5 (TP-5) compound in the Mouse Type II collagen arthritis at 1 mg/kg on day 30.; procedure, shortened: as §2
Mus musculus [7] = assay: Extent of paw swelling after treatment with thymopentin-5 (TP-5) compound in the Mouse Type II collagen arthritis at a dosage of 1.0 mg/kg on day 37; procedure, shortened: as §2
Mus musculus [8] = assay: Extent of paw swelling after treatment with thymopentin-5 (TP-5) compound in the Mouse Type II collagen arthritis at a dosage of 1.0 mg/kg on day 44; procedure, shortened: as §2
Mus musculus [9] = assay: Extent of paw swelling after treatment with thymopentin-5 (TP-5) compound in the Mouse Type II collagen arthritis at a dosage of 0.01 mg/kg on day 44; settings: 0.01 mg/kg; procedure, shortened: as §2
Rattus norvegicus [10] = assay: extent of paw swelling following treatment with the compound in the rat adjuvant arthritis model observed on day 12 at 0.050 mg/kg dose; settings: dose 0.05 mg/kg
Procedure, shortened: (§3)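 Rat adjuvant arthritis with iv dosing every second day, starting 2 days before the adjuvant/antigen challenge. Initial doses ranged 0.05 to 0.50 mg/kg, eight rats per dose. Each hind paw was measured by caliper. Swelling minus age-matched normal paw, expressed as % of untreated animals.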

Rattus norvegicus [11] = assay: extent of paw swelling following treatment with the compound in the rat adjuvant arthritis model observed on day 16 at 0.050 mg/kg dose; settings: dose 0.05 mg/kg; procedure, shortened: as §3
Rattus norvegicus [12] = assay: extent of paw swelling following treatment with the compound in the rat adjuvant arthritis model observed on day 19 at 0.050 mg/kg dose; settings: dose 0.05 mg/kg; procedure, shortened: as §3
Mus musculus [13] = assay: On set and incidence of arthritis in the Mouse Type II collagen model at 0.5 dose mg/kg on day 37, expressed as ratio of number treated to that of control; procedure, shortened: as §1
Mus musculus [14] = assay: On set and incidence of arthritis in the Mouse Type II collagen model at 0.5 dose mg/kg on day 44, expressed as ratio of number treated to that of control; procedure, shortened: as §1
Rattus norvegicus [15] = assay: extent of paw swelling following treatment with the compound in the rat adjuvant arthritis model observed on day 12 at 0.075 mg/kg dose; procedure, shortened: as §3
Rattus norvegicus [16] = assay: extent of paw swelling following treatment with the compound in the rat adjuvant arthritis model observed on day 16 at 0.075 mg/kg dose; procedure, shortened: as §3
Rattus norvegicus [17] = assay: extent of paw swelling following treatment with the compound in the rat adjuvant arthritis model observed on day 19 at 0.075 mg/kg dose; procedure, shortened: as §3
Mus musculus [18] = assay: On set and incidence of arthritis in the Mouse Type II collagen model at 0.5 dose mg/kg on day 40, expressed as ratio of number treated to that of control; procedure, shortened: as §1
Rattus norvegicus [19] = assay: extent of paw swelling following treatment with the compound in the rat adjuvant arthritis model observed on day 12 at 0.05 mg/kg dose; procedure, shortened: as §3
Rattus norvegicus [20] = assay: extent of paw swelling following treatment with the compound in the rat adjuvant arthritis model observed on day 16 at 0.05 mg/kg dose; procedure, shortened: as §3
Rattus norvegicus [21] = assay: extent of paw swelling following treatment with the compound in the rat adjuvant arthritis model observed on day 19 at 0.05 mg/kg dose; procedure, shortened: as §3
Mus musculus [22] = assay: On set and incidence of arthritis in the Mouse Type II collagen model at 0.5 dose mg/kg on day 30, expressed as ratio of number treated to that of control; procedure, shortened: as §1
Mus musculus [23] = assay: Extent of paw swelling after treatment with thymopentin-5 (TP-5) compound in mouse type II collagen arthritis at a dosage of 1.0 mg/kg on day 30; procedure, shortened: as §2

Row | SMILES | No. of mice (Mus musculus [1]) | No. of mice (Mus musculus [2]) | No. of mice (Mus musculus [3]) | No. of mice (Mus musculus [4]) | No. of mice (Mus musculus [13]) | No. of mice (Mus musculus [14]) | No. of mice (Mus musculus [18]) | also measured
1 | CC(C)[C@H](NC(=O)[C@H](CC(=O)O)NC(=O)[C@@H]1CCCN1C(=O)[C@@H](N)CCCN=C(N)N)C(=O)C[C@@H](Cc1ccccc1)C(=O)O (stereo in doubt; 1b-B) | 6 | 9 | 10 | 11 |  |  |  | Paw swelling (Mus musculus [5]): 42%; Paw swelling (Mus musculus [6]): 66%; Paw swelling (Mus musculus [7]): 59%; Paw swelling (Mus musculus [8]): 53%
2 | CCCC[C@H](NC(=O)[C@@H](N)CCCN=C(N)N)C(=O)N[C@@H](CC(=O)O)C(=O)N[C@H](C(=O)C[C@@H](Cc1ccccc1)C(=O)O)C(C)C (stereo in doubt; 1c-A) | 5 | 9 | 10 | 8 |  |  |  | Paw swelling (Mus musculus [9]): 66% and 69% and 70% and 63%; Paw swelling (Rattus norvegicus [10]): 0%; Paw swelling (Rattus norvegicus [11]): 100%; Paw swelling (Rattus norvegicus [12]): 100%
3 | CCCC[C@H](NC(=O)[C@@H](N)CCCN=C(N)N)C(=O)N[C@@H](CC(=O)O)C(=O)N[C@H](C(=O)C[C@@H](Cc1ccccc1)C(=O)O)C(C)C (stereo in doubt; 1c-B) | 8 | 11 | 11 | 12 |  |  |  | Paw swelling (Mus musculus [8]): 100%
4 | CCCCC(CC(=O)[C@@H](N)CCCN=C(N)N)C(=O)N[C@@H](CC(=O)O)C(=O)NC(C(=O)C[C@H](C(=O)O)C(C)C)C(C)C (stereo in doubt; 1h-B) | 6 |  |  |  | 7 | 9 |  | Paw swelling (Rattus norvegicus [15]): 0%; Paw swelling (Rattus norvegicus [16]): 100%; Paw swelling (Rattus norvegicus [17]): 70%
5 | CCCC[C@@H](C(=O)N[C@@H](CC(=O)O)C(=O)N[C@H](C(=O)C[C@H](C(=O)O)C(C)C)C(C)C)N(C)C(=O)[C@@H](N)CCCN=C(N)N (stereo in doubt; 1m-B) | 8 |  |  |  | 11 | 12 | 11 | Paw swelling (Mus musculus [6]; 1 mg/kg): 100%; Paw swelling (Rattus norvegicus [19]): 0%; Paw swelling (Rattus norvegicus [20]): 100%; Paw swelling (Rattus norvegicus [21]): 100%
6 | CC(C)[C@H](CC(=O)[C@H](CC(=O)O)NC(=O)[C@H](CCCCN)NC(=O)[C@@H](N)CCCN=C(N)N)C(=O)N[C@@H](Cc1ccccc1)C(=O)O (stereo in doubt; 3a-B) |  |  |  |  | 11 | 12 | 12 | No. of mice (Mus musculus [22]): 8; Paw swelling (Mus musculus [23]): 100%
7 | CC(CC(=O)[C@H](CC(=O)O)NC(=O)C(CCCCN)NC(=O)[C@@H](N)CCCN=C(N)N)C(=O)NC(Cc1ccccc1)C(=O)O (stereo in doubt; 3e-A) | 5 |  |  |  | 9 | 12 | 11 | Paw swelling (Mus musculus [23]; 1 mg/kg): 88% and 57% and 73% and 75%
8 | CC(CC(=O)[C@H](CC(=O)O)NC(=O)C(CCCCN)NC(=O)[C@@H](N)CCCN=C(N)N)C(=O)NC(Cc1ccccc1)C(=O)O (stereo in doubt; 3e-B) | 10 |  |  |  | 11 |  | 10 | Paw swelling (Mus musculus [23]; 1 mg/kg): 100% and 68% and 77%

— ChEMBL document CHEMBL1130100, “Stabilized analogs of thymopentin. 3. Evaluation of ketomethylene pseudopeptides for antiarthritic properties” (1997)
